The target of test [1] is T1, 5-hydroxytryptamine receptor 1A (Rattus norvegicus, UniProt P19327).
T1 sequence (P19327 whole entry): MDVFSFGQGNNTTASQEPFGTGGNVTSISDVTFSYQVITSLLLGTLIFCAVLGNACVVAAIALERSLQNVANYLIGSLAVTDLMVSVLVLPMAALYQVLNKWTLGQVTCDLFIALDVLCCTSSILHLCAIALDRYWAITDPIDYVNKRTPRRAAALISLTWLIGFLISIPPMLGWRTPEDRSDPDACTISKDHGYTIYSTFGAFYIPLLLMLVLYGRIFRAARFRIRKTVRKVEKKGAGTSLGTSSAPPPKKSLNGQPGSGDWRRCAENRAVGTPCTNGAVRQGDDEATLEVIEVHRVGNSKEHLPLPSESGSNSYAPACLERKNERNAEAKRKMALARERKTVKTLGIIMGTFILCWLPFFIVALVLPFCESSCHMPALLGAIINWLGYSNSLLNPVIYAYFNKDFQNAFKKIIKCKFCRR
In words: Displacement of [3H]8-OH-DPAT from rat cortex 5-hydroxytryptamine 1A receptor.

The target in test [2] is T2, 5-hydroxytryptamine receptor 1B (Rattus norvegicus, UniProt P28564). As to the kind of experiment: Inhibitory activity against 5-hydroxytryptamine 1B receptor of rat cortex using [3H]5-HT. A digest of the protocol:
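Competition binding in rat cortex membranes, using the radioligand named in each line at a concentration of approximately its K_D.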

The target of test [3] is Serotonin 2 (5-HT2) receptor (Rattus norvegicus, UniProt P30994+P08909+P14842). In words: Compound was evaluated for its inhibitory activity against 5-hydroxytryptamine 2 receptor of rat anterior cortex using [3H]ketanserin as the radioligand.
Test [4] deals with T2, 5-hydroxytryptamine receptor 1B. In words: Inhibitory activity against 5-hydroxytryptamine 1B receptor of rat cortex using [3H]5-HT as the radioligand.
A further test concerns the target 5-HT1A receptor (Cavia porcellus, UniProt A0A286Y074). In words: Inhibition of Forskolin-stimulated adenylate cyclase activity against 5-hydroxytryptamine 1A receptor of guinea pig hippocampus. The format is functional, tissue-based. A digest of the protocol:
(§1)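 Washed membranes came from guinea pig hippocampus, rat substantia nigra or guinea pig substantia nigra. They were incubated at 30 °C with [α-³²P]ATP, 3 μM forskolin and varying agonist concentrations. The reaction was stopped with 3% SDS. [³²P]cAMP was isolated by two-column chromatography and counted by scintillation, in pmol/mg protein/min. Points were run in triplicate, and EC50 came from at least three experiments.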

The species named for a further test is Rattus norvegicus. In words: Effect of direct injection into the PVN (paraventricular medial hypothalamus) of rats on feeding behavior and the inhibition of food intake. In kind it is functional. A digest of the protocol: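 Seven days later they were food-deprived for 24 h with water available. Each rat received a PVN infusion at 1 μL/min of test agent (16 μg) or 5-HT (32 μg) in 0.9% NaCl, or vehicle. Food eaten over 30 min was weighed. Groups were compared by two-tailed t test, and rats with misplaced cannulae were excluded after histology.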

Test [5] addresses T2, 5-hydroxytryptamine receptor 1B. In words: Inhibition of Forskolin-stimulated adenylate cyclase activity against 5-hydroxytryptamine 1B receptor of rat substantia nigra. In kind it is functional. A digest of the protocol: as §1
Test [6] concerns the target 5-hydroxytryptamine receptor 1D (Cavia porcellus, UniProt Q60484). As to the kind of experiment: Inhibition of Forskolin-stimulated adenylate cyclase activity against 5-hydroxytryptamine 1D receptor of guinea pig substantia nigra. A digest of the protocol:
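Washed membranes from freshly dissected guinea pig substantia nigra, incubated at 30 °C with [α-³²P]ATP plus 3 μM forskolin and varying agonist concentrations. Reaction stopped with 3% SDS. [³²P]cAMP separated from [³²P]ATP on two columns and counted by liquid scintillation, as pmol/mg protein/min. EC50 from at least three experiments, each in triplicate.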

Where only a bound is given, the exact number is not on record here.

T2 sequence (P28564 whole entry): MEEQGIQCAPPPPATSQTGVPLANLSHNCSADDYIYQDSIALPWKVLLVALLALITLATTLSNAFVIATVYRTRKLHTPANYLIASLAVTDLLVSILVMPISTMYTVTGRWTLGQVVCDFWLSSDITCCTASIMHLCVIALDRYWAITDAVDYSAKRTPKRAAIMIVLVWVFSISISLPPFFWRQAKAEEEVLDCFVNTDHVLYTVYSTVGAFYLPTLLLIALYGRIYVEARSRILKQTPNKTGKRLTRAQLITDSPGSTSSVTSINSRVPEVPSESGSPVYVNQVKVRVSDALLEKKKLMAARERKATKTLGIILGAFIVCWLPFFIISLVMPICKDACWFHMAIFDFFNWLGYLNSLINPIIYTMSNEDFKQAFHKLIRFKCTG
Chain of 5-hydroxytryptamine receptor 1D (Q60484 whole entry): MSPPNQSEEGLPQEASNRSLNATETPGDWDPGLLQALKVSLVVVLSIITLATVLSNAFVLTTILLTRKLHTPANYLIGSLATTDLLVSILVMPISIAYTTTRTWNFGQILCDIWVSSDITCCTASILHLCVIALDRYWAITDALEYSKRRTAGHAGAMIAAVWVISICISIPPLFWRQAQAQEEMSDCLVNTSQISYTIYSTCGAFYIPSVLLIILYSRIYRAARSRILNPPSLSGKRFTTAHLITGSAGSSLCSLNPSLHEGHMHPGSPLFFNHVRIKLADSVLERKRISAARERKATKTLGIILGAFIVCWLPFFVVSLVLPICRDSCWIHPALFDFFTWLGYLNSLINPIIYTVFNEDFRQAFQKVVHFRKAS

Consider `Oc1ccc2[nH]cc(C3=CCNCC3)c2c1`, for which the results for the IC50 in test [1] and in test [2] were 30 nM and 1.2 nM, respectively.
For `N#Cc1ccc2[nH]cc(C3=CCNCC3)c2c1`, in that order: 32 nM and 0.8 nM.
Consider `Fc1ccc2[nH]cc(C3=CCNCC3)c2c1`, for which the IC50 in test [1] turned out to be 65 nM; in test [2] it was 1.9 nM.
Turning to `CN1CCN(c2nc3cc(C(F)(F)F)ccc3n3cccc23)CC1`, the IC50 in test [1] stood at 19 nM; in test [3], 6800 nM; in test [2], 150 nM.
For `FC(F)(F)c1cccc(N2CCNCC2)c1`, in that order: 290 nM, 570 nM and 27 nM.
On to `Brc1ccc2[nH]cc(C3=CCNCC3)c2c1`, for which the values for the IC50 in test [1] and in test [2] were 13 nM and 3.2 nM, respectively.
As to `C1=C(c2c[nH]c3ccccc23)CCNC1`, the IC50 in test [1] amounted to 140 nM; in test [4], 3.7 nM.
With `FC(F)(F)c1ccc2c(c1)nc(N1CCNCC1)c1cccn12`, the figures for the IC50 in test [1], in test [3] and in test [2] were 37 nM, more than 10000 nM and 21 nM, respectively.
`Clc1ccc2[nH]cc(C3=CCNCC3)c2c1`: the IC50 is 26 nM in test [1] and 3.3 nM in test [2].
For `O=[N+]([O-])c1ccc2[nH]cc(C3=CCNCC3)c2c1`, in that order: 36 nM and 3.5 nM.
Turning to `Oc1ccc2[nH]cc(C3=CCNCC3)c2n1`, the EC50 on 5-HT1A receptor is more than 10000 nM; in test [5] it was 56 nM. For the same molecule, the IC50 is 3000 nM in test [1], more than 10000 nM in test [3] and 15 nM in test [2]. This molecule also came in with a g/30min in the test filed under Rattus norvegicus of 0.12.
Molecule `COc1ccc2[nH]cc(C3=CCNCC3)c2c1` [RU-24969] had an IC50 in test [2] of 2 nM.
With `NCCc1c[nH]c2ccc(O)cc12` [SEROTONIN], the midpoint of the response in test [6], the EC50, lay at 16 nM. Further, the g/30min in the test filed under Rattus norvegicus is listed as 1.15.

Usually IC50 stands for the concentration that gives 50% inhibition. A high value points to lower potency. What is called EC50 is the concentration needed to bring the measured effect to its halfway point. A low value points to higher potency in that assay.

The record behind these values is ChEMBL document CHEMBL1124862 (J Med Chem, 1990).
